Measured values taken from ChEMBL document CHEMBL1926589, “2-Anilinonicotinyl linked 2-aminobenzothiazoles and [1,2,4]triazolo[1,5-b] [1,2,4]benzothiadiazine conjugates as potential mitochondrial apoptotic inducers” (Bioorg Med Chem, 2011).
Activity calls are given as the source filed them. No cut-off for these calls is given here.

Tested on: IMR-32
Test: Growth inhibition of human IMR32 cells at 10 uM by sulforhodamine B assay
Assay type: functional
Details: read-out: GI
Procedure, shortened: (§1)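 Single-dose 10 µM screen by sulforhodamine B assay, reported as percent inhibition of cell proliferation. Cells grown in medium with 10% heat-inactivated FBS at 37 °C, 5% CO2, and treated at about 70% confluence or in log phase. Compounds dissolved in DMSO; controls received vehicle (<0.5% v/v).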
For `O=C(Nc1nc2ccc([N+](=O)[O-])cc2s1)c1cccnc1Nc1ccc(Cl)cc1Cl`, the inhibition of growth at 10 µM was 48%.

Tested on: SK-N-SH
Test: Growth inhibition of human SK-N-SH cells at 10 uM by sulforhodamine B assay
Assay type: functional
Details: read-out: GI
Procedure, shortened: as §1
In the case of `O=C(Nc1nc2ccc([N+](=O)[O-])cc2s1)c1cccnc1Nc1ccc(Cl)cc1Cl`, the inhibition of growth at 10 µM is reported as 50%.

Tested on: SiHa
Test: Growth inhibition of human SiHa cells at 10 uM by sulforhodamine B assay
Assay type: functional
Details: read-out: GI
Procedure, shortened: as §1
Work on `O=C(Nc1nc2ccc([N+](=O)[O-])cc2s1)c1cccnc1Nc1ccc(Cl)cc1Cl` yielded an inhibition of growth at 10 µM of 35%.

Tested on: SW-620
Test: Growth inhibition of human SW620 cells at 10 uM by sulforhodamine B assay
Assay type: functional
Details: read-out: GI
Procedure, shortened: as §1
With `O=C(Nc1nc2ccc([N+](=O)[O-])cc2s1)c1cccnc1Nc1ccc(Cl)cc1Cl` the inhibition of growth at 10 µM was 61%.

Tested on: HCT-15
Test: Growth inhibition of human HCT15 cells at 10 uM by sulforhodamine B assay
Assay type: functional
Details: read-out: GI
Procedure, shortened: as §1
In the case of `O=C(Nc1nc2ccc([N+](=O)[O-])cc2s1)c1cccnc1Nc1ccc(Cl)cc1Cl`, the inhibition of growth at 10 µM is reported as 75%.

Tested on: not listed separately
Test: Growth inhibition of human 502713 cells at 10 uM by sulforhodamine B assay
Assay type: functional
Details: read-out: GI
Procedure, shortened: as §1
In the case of `O=C(Nc1nc2ccc([N+](=O)[O-])cc2s1)c1cccnc1Nc1ccc(Cl)cc1Cl`, the inhibition of growth at 10 µM is reported as 2%.

Tested on: DU-145
Test: Growth inhibition of human DU145 cells at 10 uM by sulforhodamine B assay
Assay type: functional
Details: read-out: GI
Procedure, shortened: as §1
`O=C(Nc1nc2ccc([N+](=O)[O-])cc2s1)c1cccnc1Nc1ccc(Cl)cc1Cl` gave an inhibition of growth at 10 µM of 39%.

Tested on: A549
Test: Growth inhibition of human A549 cells at 10 uM by sulforhodamine B assay
Assay type: functional
Details: read-out: GI
Procedure, shortened: as §1
For `O=C(Nc1nc2ccc([N+](=O)[O-])cc2s1)c1cccnc1Nc1ccc(Cl)cc1Cl`, the inhibition of growth at 10 µM was 19%.

Tested on: HEp-2
Test: Growth inhibition of human Hep2 cells at 10 uM by sulforhodamine B assay
Assay type: functional
Details: read-out: GI
Procedure, shortened: as §1
Molecule `O=C(Nc1nc2ccc([N+](=O)[O-])cc2s1)c1cccnc1Nc1ccc(Cl)cc1Cl` has an inhibition of growth at 10 µM of 14%.

Tested on: OVCAR-5
Test: Growth inhibition of human OVCAR5 cells at 10 uM by sulforhodamine B assay
Assay type: functional
Details: read-out: GI
Procedure, shortened: as §1
Molecule `O=C(Nc1nc2ccc([N+](=O)[O-])cc2s1)c1cccnc1Nc1ccc(Cl)cc1Cl` has an inhibition of growth at 10 µM of 0%.

Tested on: HL-60
Test: Induction of apoptosis in human HL60 cells assessed as early apoptotic cells at 1 uM after 24 hrs using Annexin V-FITC and propidium iodide staining by flow cytometry relative to control
Assay type: functional
Details: not given
Procedure, shortened: (§2)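 HL-60 cells (1 x 10^5 per 1.5 mL) treated 24 h, washed twice in PBS and stained in binding buffer with annexin V-FITC and PI. Flow cytometry with FITC in FL-1 (530 nm) and PI in FL-2 (585 nm), using quadrant statistics: lower right taken as apoptotic, upper right as post-apoptotic necrotic. Representative of three independent experiments.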
In the case of `O=C(Nc1nc2ccc([N+](=O)[O-])cc2s1)c1cccnc1Nc1ccc(Cl)cc1Cl`, the Activity is reported as 9%.

Tested on: HL-60
Test: Induction of apoptosis in human HL60 cells assessed as non-viable necrotic cells at 1 uM after 24 hrs using Annexin V-FITC and propidium iodide staining by flow cytometry relative to control
Assay type: functional
Details: not given
Procedure, shortened: as §2
For `O=C(Nc1nc2ccc([N+](=O)[O-])cc2s1)c1cccnc1Nc1ccc(Cl)cc1Cl`, the Activity was 40%.

Tested on: HL-60
Test: Induction of apoptosis in human HL60 cells assessed as late apoptotic cells at 1 uM after 24 hrs using Annexin V-FITC and propidium iodide staining by flow cytometry relative to control
Assay type: functional
Details: not given
Procedure, shortened: as §2
With `O=C(Nc1nc2ccc([N+](=O)[O-])cc2s1)c1cccnc1Nc1ccc(Cl)cc1Cl` the Activity was 5%.

Tested on: HL-60
Test: Induction of apoptosis in human HL60 cells assessed as caspase3 activation using DEVD-AFC as substrate at 1 uM after 24 hrs by fluorimetry relative to control
Assay type: functional
Details: not given
Procedure, shortened: (§3)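 HL-60 cells (2 x 10^6) treated 24 h, washed and lysed. Caspase-3, -8 and -9 activities in lysates measured fluorometrically with a commercial caspase fluorescent assay kit. Two independent experiments, each in duplicate.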
In the case of `O=C(Nc1nc2ccc([N+](=O)[O-])cc2s1)c1cccnc1Nc1ccc(Cl)cc1Cl`, the Activity is reported as “inactive”.

Tested on: HL-60
Test: Induction of apoptosis in human HL60 cells assessed as caspase8 activation using IETD-AFC as substrate at 1 uM after 24 hrs by fluorimetry relative to control
Assay type: functional
Details: not given
Procedure, shortened: as §3
For `O=C(Nc1nc2ccc([N+](=O)[O-])cc2s1)c1cccnc1Nc1ccc(Cl)cc1Cl`, the Activity was “inactive”.

Tested on: HL-60
Test: Induction of apoptosis in human HL60 cells assessed as caspase9 activation using LEHD-AMC as substrate at 1 uM after 24 hrs by fluorimetry relative to control
Assay type: functional
Details: not given
Procedure, shortened: as §3
For `O=C(Nc1nc2ccc([N+](=O)[O-])cc2s1)c1cccnc1Nc1ccc(Cl)cc1Cl`, the Activity was “inactive”.

Tested on: HL-60
Test: Induction of apoptosis in human HL60 cells assessed as DNA ladder formation at 1 uM after 24 hrs by agarose gel electrophoresis
Assay type: functional, cell-based
Details: not given
Procedure, shortened: (§4)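 Cells treated 24 h, then 2 x 10^6 cells lysed (Triton X-100 buffer, pH 8.0) with RNase at 37 °C for 90 min and proteinase-K at 50 °C for 1 h. DNA phenol/chloroform-extracted and ethanol-precipitated, then run on 1.8% agarose at 50 V for 1.5 h in TAE. Ladders viewed under UV.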
In the case of `O=C(Nc1nc2ccc([N+](=O)[O-])cc2s1)c1cccnc1Nc1ccc(Cl)cc1Cl`, the Activity is reported as “Active”.

Tested on: HL-60
Test: Induction of apoptosis in human HL60 cells assessed as DNA ladder formation at 10 uM after 24 hrs by agarose gel electrophoresis
Assay type: functional, cell-based
Details: not given
Procedure, shortened: as §4
For `O=C(Nc1nc2ccc([N+](=O)[O-])cc2s1)c1cccnc1Nc1ccc(Cl)cc1Cl`, the Activity was “Active”.

Tested on: SiHa
Test: Induction of apoptosis in human SiHa cells assessed as DNA ladder formation at 10 uM after 24 hrs by agarose gel electrophoresis
Assay type: functional, cell-based
Details: not given
Procedure, shortened: as §4
For `O=C(Nc1nc2ccc([N+](=O)[O-])cc2s1)c1cccnc1Nc1ccc(Cl)cc1Cl`, the Activity was “inactive”.

Tested on: HeLa
Test: Induction of apoptosis in human HeLa cells assessed as DNA ladder formation at 10 uM after 24 hrs by agarose gel electrophoresis
Assay type: functional, cell-based
Details: not given
Procedure, shortened: as §4
In the case of `O=C(Nc1nc2ccc([N+](=O)[O-])cc2s1)c1cccnc1Nc1ccc(Cl)cc1Cl`, the Activity is reported as “inactive”.

Tested on: HL-60
Test: Cell cycle arrest in human HL60 cells assessed as accumulation at sub-G0 phase measuring DNA damage at 1 uM after 24 hrs using propidium iodide staining by flow cytometry (reference value: 1%)
Assay type: functional
Details: not given
Procedure, shortened: (§5)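 HL-60 cells (1 x 10^5 per 1.5 mL) treated 24 h, then fixed in 70% cold ethanol at −20 °C overnight. RNase digestion (400 µg/ml) at 37 °C for 45 min, then propidium iodide (10 µg/ml) for 30 min. Flow cytometry on 10,000 events, FL2-A vs FL2-W, with doublet discrimination. Sub-G0 (hypodiploid) peak taken as apoptotic cells. Mean ± SD of three independent experiments.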
`O=C(Nc1nc2ccc([N+](=O)[O-])cc2s1)c1cccnc1Nc1ccc(Cl)cc1Cl` showed an Activity of 25%.

Tested on: HL-60
Test: Cell cycle arrest in human HL60 cells assessed as accumulation at G1 phase at 1 uM after 24 hrs using propidium iodide staining by flow cytometry
Assay type: functional, cell-based
Details: not given
Procedure, shortened: as §5
For `O=C(Nc1nc2ccc([N+](=O)[O-])cc2s1)c1cccnc1Nc1ccc(Cl)cc1Cl`, the Activity was “inactive”.

Tested on: HL-60
Test: Cell cycle arrest in human HL60 cells assessed as accumulation at S phase at 1 uM after 24 hrs using propidium iodide staining by flow cytometry
Assay type: functional, cell-based
Details: not given
Procedure, shortened: as §5
For `O=C(Nc1nc2ccc([N+](=O)[O-])cc2s1)c1cccnc1Nc1ccc(Cl)cc1Cl`, the Activity was “inactive”.

Tested on: HL-60
Test: Cell cycle arrest in human HL60 cells assessed as accumulation at G2/M phase at 1 uM after 24 hrs using propidium iodide staining by flow cytometry
Assay type: functional, cell-based
Details: not given
Procedure, shortened: as §5
With `O=C(Nc1nc2ccc([N+](=O)[O-])cc2s1)c1cccnc1Nc1ccc(Cl)cc1Cl` the Activity was “inactive”.

Tested on: HL-60
Test: Induction of apoptosis in human HL60 cells assessed as increase of reactive oxygen species level at 1 uM after 24 hrs using DCFH-DA fluorescent dye based flow cytometric analysis relative to control
Assay type: functional
Details: not given
Procedure, shortened: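 HL-60 cells (1 x 10^5 per 1.5 mL) treated 24 h, then loaded with 10 µM H2DCFDA for 30 min at 37 °C. Washed twice in PBS and read in FL-1 (530 nm). Percentage of DCF-positive cells determined; mean ± SD of three experiments.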
For `O=C(Nc1nc2ccc([N+](=O)[O-])cc2s1)c1cccnc1Nc1ccc(Cl)cc1Cl`, the Activity was “inactive”.

Tested on: HL-60
Test: Induction of NO production in human HL60 cells at 1 uM after 24 hrs using DAF-2DA fluorescent dye based flow cytometric analysis
Assay type: functional, cell-based
Details: not given
Procedure, shortened: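 HL-60 cells (1 x 10^5 per 1.5 mL) preloaded 30 min with 10 µM DAF-2-DA before treatment. After 24 h exposure, cells were washed and read by flow cytometry in FL-1 as NO-positive population. Mean ± SD of three independent experiments.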
In the case of `O=C(Nc1nc2ccc([N+](=O)[O-])cc2s1)c1cccnc1Nc1ccc(Cl)cc1Cl`, the Activity is reported as “inactive”.

Tested on: HL-60
Test: Induction of apoptosis in human HL60 cells assessed as decrease in mitochondrial membrane potential at 1 uM after 24 hrs using rhodamine 123 staining by flow cytometry
Assay type: functional
Details: not given
Procedure, shortened: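 HL-60 cells (1 x 10^5 per 1.5 mL) treated 24 h, then stained with rhodamine-123 (5 µg/mL final) for 1 h. Washed, and propidium iodide (5 µg/mL) added just before reading. FL-1 fluorescence from 10,000 events; percentage of low Rh-123 cells taken as loss of membrane potential. Mean ± SD, n=3.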
In the case of `O=C(Nc1nc2ccc([N+](=O)[O-])cc2s1)c1cccnc1Nc1ccc(Cl)cc1Cl`, the Activity is reported as “Active”.

Tested on: HL-60
Test: Inhibition of NF-kappaB expression in human HL60 cells at 1 uM after 24 hrs by Western blotting
Assay type: functional, cell-based
Details: not given
Procedure, shortened: (§6)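 HL-60 cells treated 24 h and lysed in RIPA buffer on ice; protein measured by Bradford against a BSA standard. 50 µg resolved by SDS-PAGE and transferred to PVDF, blocked in 5% milk/TBST, then primary antibodies 1:1000 for 2 h and HRP secondary 1:1000 for 1 h. ECL detection with β-actin as loading control; bands quantified by densitometry.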
In the case of `O=C(Nc1nc2ccc([N+](=O)[O-])cc2s1)c1cccnc1Nc1ccc(Cl)cc1Cl`, the inhibition is reported as “inactive”.

Tested on: HL-60
Test: Inhibition of survivin expression in human HL60 cells at 1 uM after 24 hrs by Western blotting
Assay type: functional, cell-based
Details: not given
Procedure, shortened: as §6
In the case of `O=C(Nc1nc2ccc([N+](=O)[O-])cc2s1)c1cccnc1Nc1ccc(Cl)cc1Cl`, the inhibition is reported as “Active”.

Tested on: HL-60
Test: Induction of apoptosis in human HL60 cells assessed as PARP cleavage at 1 uM after 24 hrs by Western blotting
Assay type: functional, cell-based
Details: not given
Procedure, shortened: as §6
For `O=C(Nc1nc2ccc([N+](=O)[O-])cc2s1)c1cccnc1Nc1ccc(Cl)cc1Cl`, the Activity was “Active”.

Tested on: HL-60
Test: Inhibition of Bcl-2 expression in human HL60 cells at 1 uM after 24 hrs by Western blotting
Assay type: functional, cell-based
Details: not given
Procedure, shortened: as §6
For `O=C(Nc1nc2ccc([N+](=O)[O-])cc2s1)c1cccnc1Nc1ccc(Cl)cc1Cl`, the inhibition was “inactive”.
